# Assay results published in PMC6087492 (Bioorganic & medicinal chemistry, 2018).
# Legend:
# OXR1 = target: T1, OXR1 (Homo sapiens, UniProt Q8N573); experiment: OXR1 degradation assay using western blot; type: cell-based; details: 5 µM, 24 h, WI-38 IR-SCs and NCs
# T1 sequence (Q8N573 1-874): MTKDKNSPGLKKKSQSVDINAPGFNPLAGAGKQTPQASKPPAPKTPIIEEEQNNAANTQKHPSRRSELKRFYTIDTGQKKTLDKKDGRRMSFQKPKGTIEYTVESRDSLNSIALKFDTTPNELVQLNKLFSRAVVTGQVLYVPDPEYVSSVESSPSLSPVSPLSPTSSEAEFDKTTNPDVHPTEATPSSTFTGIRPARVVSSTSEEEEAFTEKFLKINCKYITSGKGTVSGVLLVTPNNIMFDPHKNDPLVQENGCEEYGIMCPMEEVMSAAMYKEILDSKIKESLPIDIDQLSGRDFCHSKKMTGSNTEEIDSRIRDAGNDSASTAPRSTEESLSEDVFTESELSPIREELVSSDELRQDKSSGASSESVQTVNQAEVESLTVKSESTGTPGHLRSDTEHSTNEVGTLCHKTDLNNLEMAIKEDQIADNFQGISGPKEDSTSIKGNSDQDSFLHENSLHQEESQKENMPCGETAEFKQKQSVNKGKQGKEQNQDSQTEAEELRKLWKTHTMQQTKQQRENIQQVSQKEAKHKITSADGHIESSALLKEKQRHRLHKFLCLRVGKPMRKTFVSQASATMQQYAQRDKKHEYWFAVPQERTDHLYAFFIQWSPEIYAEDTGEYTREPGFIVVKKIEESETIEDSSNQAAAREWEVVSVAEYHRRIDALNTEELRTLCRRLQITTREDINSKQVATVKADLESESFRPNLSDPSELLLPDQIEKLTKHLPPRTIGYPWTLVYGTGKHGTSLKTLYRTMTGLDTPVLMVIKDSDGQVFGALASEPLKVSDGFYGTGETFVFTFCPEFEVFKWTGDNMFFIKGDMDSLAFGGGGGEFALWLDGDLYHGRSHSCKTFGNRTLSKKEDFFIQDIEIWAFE
# How it was run: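 Low-passage (<25) WI-38 cells, plus senescent cells made by 15 Gy ¹³⁷Cs γ-irradiation (1.080 Gy/min). Both cultured at 37 °C, 5% CO2, then given 5 µM test compound or vehicle for 24 h. Lysed in RIPA with EDTA/EGTA and transferred to PVDF. Blocked with 5% nonfat milk/TBST. Probed overnight at 4 °C for OXR1 and β-actin, HRP secondaries, ECL/autoradiography. Quantified as mean ± SEM, n = 3.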
# WI-38 IR-SCs = experiment: Apoptosis assay, Annexin V / propidium iodide flow cytometry; type: cell-based, Human; details: QVD 10 µM with 49 1 µM, 48 h and 72 h
# [1] = tested on: ROS production in WI-38 IR-SCs; experiment: ROS assay with dihydrorhodamine 123, flow cytometry; type: cell-based, Human; details: […] treatment, DHR 123 30 min
# mice = details: cited from earlier work
SMILES,OXR1 levels (western blot) (OXR1),also measured
"C=C1CCCN(C(=O)/C=C/c2cc(OC)c(OC)c(OC)c2)C1=O [Compound 47, (E)-3-Methylene-1-(3-(3,4,5-trimethoxyphenyl)acryloyl)piperidin-2-one]",selectively reduced the levels of OXR1 in SCs,
CC(C)[C@H](NC(=O)c1ccc2ccccc2n1)C(=O)N[C@@H](CC(=O)O)C(=O)COc1c(F)cccc1F [QVD],,effect of pan-caspase inhibitor on 49-induced apoptosis and death (WI-38 IR-SCs): significantly reduced apoptosis and partially rescued SCs from 49-induced death
"C=C1CCCCN(C(=O)/C=C/c2cc(OC)c(OC)c(OC)c2)C1=O [Compound 49, (E)-3-Methylene-1-(3-(3,4,5-trimethoxyphenyl)acryloyl)azepan-2-one]",selectively reduced the levels of OXR1 in SCs,
"COc1cc(/C=C/C(=O)N2CCC=CC2=O)cc(OC)c1OC [PL, piperlongumine]",abrogated the upregulation of OXR1,"ROS levels (DHR 123 fluorescence) [1]: moderate increase of the ROS levels; maximum tolerated oral dose (mice; mice, oral): > 1000 mg/kg; effective therapeutic dose for cancer (mice; oral dosing): ≥ 2.4 mg/kg"
"C=C1CCN(C(=O)/C=C/c2cc(OC)c(OC)c(OC)c2)C1=O [Compound 48, (E)-3-Methylene-1-(3-(3,4,5-trimethoxyphenyl)acryloyl)pyrrolidin-2-one]",selectively reduced the levels of OXR1 in SCs,
